Key:
Nucleic Acid = assay: Evaluated for photo-cross-linking of DNA; type: functional
Outline: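 Sonicated calf thymus DNA (200 µg) plus psoralen 0.1–100 µg/mL in 10 mM Tris-HCl, 1 mM EDTA, pH 7.0. Irradiated 30 min (~365 nm, 24 kJ/m2), heated 100 °C 5 min, ice-cooled. Double- vs single-stranded DNA resolved on hydroxylapatite with 50–500 mM phosphate gradient. The concentration giving 50% cross-linked DNA is expressed relative to 8-MOP.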

NHIK3025 [1] = assay: Evaluated for DNA. photo-cross-linking in cell line NHIK 3025 cross-linking affinity measured by alkaline elution technique.; type: functional, Homo sapiens
Outline: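 NHIK 3025 cells (~10^6) labelled 16 h with [3H]thymidine (1 µCi/mL). Psoralen in PBS at 1–90 µg/mL, 10-min equilibration, then irradiation 0.8 J/cm2 at ~365 nm. Cells trypsinized and lysed on 2-µm filter (0.2% Sarcosyl, 2 M NaCl, 40 mM EDTA, pH 10), then eluted at pH 12.2. Relative efficiency vs 8-MOP is read from concentrations giving similar elution retardation.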

Tetrahymena thermophila [2] = assay: Evaluated in vitro for phototoxic effect on ciliate Tetrahymena thermophila cells; type: functional
Mus musculus = assay: Evaluated in vivo for its photosensitization activity, against increase in skin thickness relative to that of 8-MOP.; type: functional; parameters: unit: % of 8-MOP
Outline: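 Female hairless Hr/Hr mice, 4–6 weeks, 5–28 per group. Compound given ip at 0.6, 6 or 60 mg/kg (reported at 6 mg/kg). UVA from four TL20W/09 tubes after 5 min–2 h, 4 J cm-1 as printed. Skin-fold thickness measured by caliper 24 h post-irradiation, expressed relative to 8-MOP (=100%).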

NHIK3025 [3] = assay: Evaluated in vitro for phototoxic effect on human cell line NHIK 3025, assay performed using threefold dilution and result reported by one dilution step.; type: functional
Tetrahymena thermophila [4] = assay: Evaluated for DNA photo-cross-linking in Tetrahymena thermophila and relative cross-linking affinity measured by the alkaline elution technique.; type: functional
Outline: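 Tetrahymena thermophila ~2×10^5 cells prelabelled with [3H]thymidine; phototreated with psoralen in 10 mM Tris-HCl pH 7.4 at ~365 nm. Interstrand cross-links are measured by alkaline elution: cells lysed on 2-µm filter (0.2% Sarcosyl, 2 M NaCl, 40 mM EDTA, pH 10), eluted at pH 12.2. Efficiency relative to 8-MOP is taken from concentrations giving similar elution retardation.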

| SMILES | Photo-cross-linking of DNA (Nucleic Acid) | DNA crosslinking (NHIK3025 [1]) | Phototoxic effect (Tetrahymena thermophila [2]) | Photosensitization (Mus musculus) | Phototoxic effect (NHIK3025 [3]) | DNA photo-crosslinking (Tetrahymena thermophila [4]) |
| --- | --- | --- | --- | --- | --- | --- |
| COc1c2occc2c(CN2CCOCC2)c2ccc(=O)oc12.Cl | 0.1 | <1 | 0.3 | 154 | 0.3 | 6 |
| COc1c2occc2c(COCCC[N+](C)(C)C)c2ccc(=O)oc12.[Br-] | 0.1 | 1 | <0.3 |  | 3 | 4 |
| C[N+](C)(C)CCCOc1c2occc2cc2ccc(=O)oc12.[Br-] | 1.1 | 3 | 3 | 477 | 15 | 5 |
| COc1c2occc2c(CN(CCO)CCO)c2ccc(=O)oc12.Cl | 0.2 | 1 | 0.3 | 339 | 3 | 3 |
| COCc1c2ccoc2c(OC)c2oc(=O)ccc12 | 0.04 |  |  |  |  |  |
| COc1c2occc2c(CN2CCN(C)CC2)c2ccc(=O)oc12.Cl | 0.2 | 9 | 10 | 325 | 5 |  |
| O=c1ccc2cc3ccoc3c(OCCO)c2o1 | 1 |  |  |  |  |  |
| COc1c2occc2c(CN(C)C)c2ccc(=O)oc12.Cl | 0.6 | 24 | 15 | 194 | 7 | 14 |
| CC[N+](CC)(CC)Cc1c2ccoc2c(OC)c2oc(=O)ccc12.[Cl-] | 0.05 | 8 | 5 | 133 | 3 | 14 |
| COc1c2occc2c(CN)c2ccc(=O)oc12.Cl | 2.1 | 8 | 5 | 172 | 1 | 3 |
| CN1CC[N+](C)(CCCOc2c3occc3cc3ccc(=O)oc23)CC1.[Br-] | 2.5 | 7 | 10 | 463 | 10 | 2 |
| COc1c2occc2c(CN(C(C)C)C(C)C)c2ccc(=O)oc12.Cl | 0.15 | 12 | 10 | 87 | 2 |  |
| COc1c2occc2c(CN2CCCCC2)c2ccc(=O)oc12.Cl | 0.3 | 19 |  | 238 | 3 | 8 |
| COc1c2occc2c(COCCCO)c2ccc(=O)oc12 | < 0.07 |  |  |  |  |  |
| COc1c2occc2cc2ccc(=O)oc12 [METHOXSALEN] | 1 | 100 | 100 | 100 | 100 | 100 |
| COc1c2occc2c(CO)c2ccc(=O)oc12 | 0.07 |  |  |  |  |  |
| COc1c2occc2c(C[N+](C)(C)C)c2ccc(=O)oc12.[Cl-] | 0.1 | 3 | 0.3 | 140 | 1 | 2 |
| Br.CCN(CC)CCCOc1c2occc2cc2ccc(=O)oc12 | 1.8 | 190 | 150 | 357 | 100 | 170 |
| COc1c2occc2c(CN(C)CCO)c2ccc(=O)oc12.Cl | 0.5 | 15 | 3 | 306 | 2 |  |

From ChEMBL document CHEMBL1122909, “Psoralenamines. 3. Synthesis, pharmacological behavior, and DNA binding of 5-(aminomethyl)-8-methoxy-, 5-[[(3-aminopropyl)oxy]methyl]-, and 8-[(3-aminopropyl)oxy]psoralen derivatives” (1985)
